Screening data deposited in PubChem by several laboratories.
NF-kB expr up: raises NF-kB expression in human neuronal cells; NF-kB reporter expression; active compounds read high; fold change at 12.5 µM; 190,000 tested, 1.6% active; in the data active = fold change above about 3.3
APP 5'UTR act: activates APP 5'UTR luciferase reporter | SH-SY5Y APP 5'UTR luciferase reporter, luminescence; zero percent = DMSO vehicle wells | activation, % at 2 µM | 190,000 tested, 1% active;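 active = activation above a set limit, based on mean plus 3 SD of controls, cut at about 140% in these data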
STAT3 activator: activators of IL-6 induced STAT3 signaling. U3A cells, IL-6 STAT3-luciferase reporter, luminescence; 100% = signal with IL-6 EC80 alone. activation (% of control), % at 5.6 µM. 190,000 tested, 0.91% active. AID 871;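 active = activation above the screen-wide mean of compound activation plus 3 SD, cut at about 130% in these data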;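 note: 0% = background luminescence of wells with medium and substrate only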
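Material: STAT3-luciferase reporter U3A cells. Controls: IL-6-treated wells, 100% activation. Read-out: % activation versus median of IL-6-stimulated wells. Probe or stimulus: IL-6 stimulus at 33 ng/mL final. Timing: compound 1 h, then IL-6 6 h at 37 °C. Signal: reporter luminescence signal.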
STAT3 inh: reduces IL-6 driven STAT3 reporter signal; U3A cells, IL-6 STAT3-luciferase reporter, luminescence; host cell line lacks STAT1; 190,000 tested, 0.89% active; inhibition, % at 5.5 µM;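 active = inhibition above the mean inhibition across all screened compounds plus 3 SD, cut at about 44% in these data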;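 note: 0% = DMSO only wells and 100% = 100 µM nifuroxazide control wells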
STAT1 blocker: inhibitors of IFN-gamma induced STAT1 signaling; 200,000 tested, 0.35% active; inhibition, % at 5.5 µM; NIH 3T3 STAT1-luciferase reporter, luminescence;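 active = inhibition above a set limit, the mean inhibition across all tested compounds plus 3 SD, cut at about 34% in these data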;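 note: 0% = IFN-gamma with DMSO and 100% = IFN-gamma with 300 µM nifuroxazide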
STAT1 activator: increases IFN-gamma driven STAT1 reporter signal. activation (% of control), % at 5.5 µM. 200,000 tested, 2.6% active. NIH 3T3 STAT1-luciferase reporter, luminescence; 100% = IFN-gamma alone, no compound;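 active = activation above the screen-wide mean activation plus 3 SD, cut at about 130% in these data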;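 note: raw ratio to IFN-gamma control signal so 100% means no change and 0% no light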
Active calls of the source: *; · = no result given. Sampled rows, rich in hits. Any-hit rate of the full collection: about 4.9%.

SMILES	NF-kB expr up	APP 5'UTR act	STAT3 activator	STAT3 inh	STAT1 blocker	STAT1 activator
CC(=O)Nc1cccc(-c2nnc(-c3ccccc3)o2)c1	2.2	82	104	-3	-37	130*
Cc1ccc(NC(=S)c2nc3ccccc3s2)cc1	1.1	168*	95	7	-37	134*
CNC(=S)N/N=C/c1ccc(C(C)C)cc1	·	64	91	18	-39	129*
N#Cc1cc(C#N)c(N2CCN(c3ccccn3)CC2)nc1N	0.97	68	119	-16	-39	136*
O=C(N/N=C/C1CC2CCC1C2)c1c[nH]c2ccccc12 (stereo not drawn)	1.1	21	107	-2	5	94
O=C(CNC(=O)c1ccc2ccccc2c1)OCC(=O)N1CCN(S(=O)(=O)c2ccc3ccccc3c2)CC1	1.4	-4	101	1	4	96
CCc1ccc(NC(=O)CN2C(=O)C(=O)N(Cc3ccccc3)C2=O)cc1	1	18	106	2	-4	102
Cc1sc(NC(=O)C2CCCCC2)c(C#N)c1-c1ccccc1	1.4	46	111	-9	-33	130*
COc1ccc(NS(=O)(=O)c2cc([N+](=O)[O-])ccc2N/N=C\c2c(C)[nH]c3ccccc23)cc1	1	·	122	-28	-3	103
CC(=O)N1CC(=O)N=C1SCC(=O)Nc1nc(C)c(-c2ccccc2)s1	1.5	2	101	1	22	79
Clc1ccc(Br)cc1-c1nc(-c2cccnc2)no1	·	10	141*	-43	-6	105
O=C(Nc1nc2ccccc2[nH]1)c1ccccc1	3.2	214*	70	40	6	95
CCNC(=O)Nc1nc2ccccc2s1	2.6	77	108	-10	-48	146*
COc1cc(NC(=S)N2CCC(C(O)(c3ccccc3)c3ccccc3)CC2)cc(OC)c1	1.1	-13	97	2	2	100
CC(C)c1ccc(-n2nc3ccc(N)cc3n2)cc1	4.9*	117	83	22	17	84
N#Cc1ccc(-c2cn(-c3ccccc3)c3[n+]2CCCS3)cc1	0.92	8	107	0	-3	102
COc1ccccc1CNS(=O)(=O)N(C)C	1.1	20	97	11	-18	114
Cn1c(=O)n(C)c2cc(/C=N/NC(=O)c3ccncc3)ccc21	1	18	96	7	4	95
O=C(CSc1nnc2ccccn12)Nc1cccc(-c2nc3ccccc3s2)c1	1.3	137*	108	-3	-40	136*
Cc1nn(Cc2ccccc2)c(Cl)c1/C=C/C(=O)OCC(=O)N1CCCC1=O	7*	22	105	-3	0	98
c1ccc(-c2csc(Nc3ccc4c(c3)OCCO4)n2)cc1	4.8*	187*	95	6	-42	139*
CCc1ccc(-c2ccc(SCC(=O)Nc3nnc(C)s3)nn2)cc1	3	85	85	23	-22	119
Fc1ccc(-c2cnc3n2CCCCC3)cc1	1.1	4	91	13	5	93
Fc1ccccc1N=C1NN=C(c2ccccc2)CS1	4.6*	158*	109	-7	-50	143*
COc1cc2ncnc(NCc3ccc(C)cc3)c2cc1OC	0.99	-1	99	7	7	94
SMILES	NF-kB expr up	APP 5'UTR act	STAT3 activator	STAT3 inh	STAT1 blocker	STAT1 activator
CCc1ccc(S(=O)(=O)/N=C2\C=CC(=O)c3ccccc32)cc1	0.78	-35	145*	-50	3	96
C=CCNc1nc(NCc2ccccc2)c(C#N)c2c1CN(C)CC2	0.83	5	133*	-34	-19	117
CCCCCc1ccc(-c2ccc(OC)cc2)nc1	3.4*	128	95	8	-45	140*
COc1ccc(C(=O)NCC(=O)N/N=C/c2cn[nH]c2-c2ccccc2)cc1	0.86	0	90	22	6	93
O=C(NCCc1cccs1)c1cccs1	2.3	94	93	16	-39	134*
CC(C)Oc1ccc(Nc2ncnc3ccccc23)cc1	1.1	88	84	24	-53	144*
Cc1ccc(NC(=O)N2C(=O)C3(OCCO3)c3ccccc32)cc1	2.2	91	104	-2	-42	138*
COc1cc(OC)cc(C(=O)Nc2nc3ccccc3[nH]2)c1	1.9	105	99	5	-34	131*
